# The source made the active and inactive calls. The rule behind the calls is not given here.
# Tests used:
# RAW264.7 [1] = assay: Antiinflammatory activity in mouse RAW264.7 cells assessed as inhibition of LPS-induced nitric oxide production preincubated for 3 hrs followed by LPS addition and measured after 24 hrs by griess assay; format: functional, cell-based
# Method in brief: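 RAW264.7 cells in 96-well plates were exposed to compounds over 0–100 µM for 3 h, then to LPS 1 µg/mL for 24 h. Controls were DMSO without LPS (vehicle) and DMSO with LPS (model). Nitrite in the medium was read with Griess reagent at 540 nm. Percent inhibition was calculated and IC50 derived; hydrocortisone was the positive control.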
# RAW264.7 [2] = assay: Inhibition of LPS-induced IkappaBalpha expression in mouse RAW264.7 cells at 5 to 20 uM preincubated for 3 hrs followed by LPS addition and measured after 24 hrs by Western blot analysis; format: functional, cell-based
# Method in brief: (§1)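 RAW264.7 cells in 6-well plates were pretreated as for ELISA, then given LPS 1 µg/mL for 24 h and lysed with protease inhibitors. 30 µg total protein was run on 10% SDS-PAGE and blotted to nitrocellulose, blocked in 5% skim milk, and probed overnight at 4 °C. Primary antibodies were iNOS 1:200; COX-2, NF-κB, IκBα and p-IκBα 1:2000; β-actin 1:2000 as reference. Detection used HRP secondary and ECL; data from ≥3 independent experiments.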
# RAW264.7 [3] = assay: Antiinflammatory activity in mouse RAW264.7 cells assessed as inhibition of LPS-induced COX2 expression at 5 to 20 uM preincubated for 3 hrs followed by LPS addition and measured after 24 hrs by Western blot analysis; format: functional, cell-based; method in brief: as §1
# RAW264.7 [4] = assay: Antiinflammatory activity in mouse RAW264.7 cells assessed as inhibition of LPS-induced IL1beta production preincubated for 3 hrs followed by LPS addition and measured after 24 hrs by ELISA; format: functional, cell-based
# Method in brief: (§2)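 Cells in 96-well plates were pretreated with DMSO or compound at 5, 10 and 20 µM for 3 h, then stimulated with LPS 1 µg/mL for 24 h. IL-1β and IL-6 in the medium were quantified by commercial ELISA, with OD read at […]. Results are mean ± SD of at least three independent experiments.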
# [5] = target: Transcription factor p65 (Mus musculus) (UniProt Q04207); assay: Inhibition of LPS-induced NFkappaB p65 nuclear translocation in mouse RAW264.7 cells at 10 uM preincubated for 2 hrs followed by LPS-stimulation and measured after 12 hrs by DAPI staining based immunofluorescence microscopic analysis; format: cell-based
# Method in brief: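 Cells grown in glass chambers were pretreated with DMSO or compound for 2 h, then given LPS 1 µg/mL for 12 h. They were fixed in 4% paraformaldehyde for 15 min, permeabilized with 0.25% Triton X-100, and labelled with p65 antibody plus AlexaFluor488 secondary. Nuclei were stained with DAPI at 37 °C for 30 min in the dark, and cells were imaged by fluorescence microscopy.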
# RAW264.7 [6] = assay: Antiinflammatory activity in mouse RAW264.7 cells assessed as inhibition of LPS-induced IL6 production preincubated for 3 hrs followed by LPS addition and measured after 24 hrs by ELISA; format: functional, cell-based; method in brief: as §2
# RAW264.7 [7] = assay: Antiinflammatory activity in mouse RAW264.7 cells assessed as inhibition of LPS-induced iNOS expression at 5 to 20 uM preincubated for 3 hrs followed by LPS addition and measured after 24 hrs by Western blot analysis; format: functional; method in brief: as §1
# RAW264.7 [8] = assay: Cytotoxicity against mouse RAW264.7 cells assessed as effect on cell viability at 3.125 to 100 uM after 24 hrs by CCK8 assay; format: cell-based; conditions: raw264.7, 24 h
# Method in brief: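 Cells were grown in DMEM with 10% FBS and penicillin/streptomycin at 37 °C, 5% CO2. For the assay they were seeded at 5×10^4 cells/well and exposed in serum-free medium to a range of compound concentrations for 24 h, with DMSO as vehicle. Viability was read by CCK-8, in triplicate.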
# RAW264.7 [9] = assay: Inhibition of LPS-induced NFkappaB expression in mouse RAW264.7 cells at 5 to 20 uM preincubated for 3 hrs followed by LPS addition and measured after 24 hrs by Western blot analysis; format: functional, cell-based; method in brief: as §1
# [10] = target: T1, NF-kappa-B inhibitor alpha (Mus musculus) (UniProt Q9Z1E3); assay: Inhibition of LPS-induced IkappaBalpha phosphorylation in mouse RAW264.7 cells at 5 to 20 uM preincubated for 3 hrs followed by LPS addition and measured after 24 hrs by Western blot analysis; format: cell-based; method in brief: as §1
# T1 sequence (whole entry): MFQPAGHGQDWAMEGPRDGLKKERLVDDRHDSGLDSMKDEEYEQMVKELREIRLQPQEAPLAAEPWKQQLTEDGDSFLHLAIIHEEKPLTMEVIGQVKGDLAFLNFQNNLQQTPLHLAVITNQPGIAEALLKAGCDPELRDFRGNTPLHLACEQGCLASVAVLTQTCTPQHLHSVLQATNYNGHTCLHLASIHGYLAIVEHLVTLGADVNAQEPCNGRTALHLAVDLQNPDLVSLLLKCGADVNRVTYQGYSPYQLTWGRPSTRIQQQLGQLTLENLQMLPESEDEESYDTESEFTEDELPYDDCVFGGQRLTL
# Chain of Transcription factor p65 (Mus musculus) (Q04207 whole entry): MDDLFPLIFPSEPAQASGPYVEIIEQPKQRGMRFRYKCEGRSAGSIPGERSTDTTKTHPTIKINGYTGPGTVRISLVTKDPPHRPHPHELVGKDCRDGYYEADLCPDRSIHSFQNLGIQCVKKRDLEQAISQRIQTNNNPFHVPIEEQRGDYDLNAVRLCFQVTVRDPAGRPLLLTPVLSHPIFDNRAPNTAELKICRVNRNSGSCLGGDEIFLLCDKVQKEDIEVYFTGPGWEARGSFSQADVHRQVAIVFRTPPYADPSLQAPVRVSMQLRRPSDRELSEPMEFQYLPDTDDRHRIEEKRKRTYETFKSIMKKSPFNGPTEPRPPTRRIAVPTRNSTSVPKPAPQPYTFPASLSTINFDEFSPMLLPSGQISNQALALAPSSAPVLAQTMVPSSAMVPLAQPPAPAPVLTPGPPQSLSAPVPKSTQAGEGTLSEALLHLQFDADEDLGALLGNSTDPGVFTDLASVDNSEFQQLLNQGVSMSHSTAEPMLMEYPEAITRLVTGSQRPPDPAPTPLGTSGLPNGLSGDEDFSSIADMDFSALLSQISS
IC50 (RAW264.7 [1]),Structure (SMILES),also measured
44.7 µM,C=C1CCC2[C@](C)(CO)[C@H](O)CC[C@@]2(C)[C@@H]1CCOc1cccc2ccccc12 (stereo partly drawn),–
> 100 µM,C=C1CCC2[C@](C)(CO)[C@H](O)CC[C@@]2(C)[C@@H]1CCOc1ccc2oc(-c3ccccc3)cc(=O)c2c1 (stereo partly drawn),–
37.3 µM,C=C1CCC2[C@](C)(CO)[C@H](O)CC[C@@]2(C)[C@@H]1CCOC(=O)c1ccc([N+](=O)[O-])cc1 (stereo partly drawn),–
> 100 µM,C=C1CCC2[C@](C)(CO)[C@H](O)CC[C@@]2(C)[C@@H]1CCn1c(N)nccc1=O (stereo partly drawn),–
> 100 µM,C=C1CCC2[C@](C)(CO)[C@H](O)CC[C@@]2(C)[C@@H]1CCn1cnc2c(N)ncnc21 (stereo partly drawn),–
8.81 µM,C=C1CC[C@@H]2[C@](C)(CO)[C@H](O)CC[C@@]2(C)[C@@H]1C/C=C1/C(=O)OC[C@H]1O [ANDROGRAPHOLIDE],–
> 100 µM,C=C1CCC2[C@](C)(CO)[C@H](O)CC[C@@]2(C)[C@@H]1CCn1cncn1 (stereo partly drawn),–
35.8 µM,C=C1CCC2[C@](C)(CO)[C@H](O)CC[C@@]2(C)[C@@H]1CCOc1ccc(C(C)(C)C)cc1 (stereo partly drawn),–
35.2 µM,C=C1CCC2[C@](C)(CO)[C@H](O)CC[C@@]2(C)[C@@H]1CCOC(=O)c1ccccc1[N+](=O)[O-] (stereo partly drawn),–
> 50 µM,C=C1CCC2[C@](C)(CO)[C@H](O)CC[C@@]2(C)[C@@H]1CCOc1ccc2ccc(=O)oc2c1 (stereo partly drawn),–
> 50 µM,C=C1CCC2[C@](C)(CO)[C@H](O)CC[C@@]2(C)[C@@H]1CCOC(=O)c1cccnc1 (stereo partly drawn),–
40.2 µM,C=C1CCC2[C@](C)(CO)[C@H](O)CC[C@@]2(C)[C@@H]1CCOc1ccc(Br)cc1 (stereo partly drawn),–
> 100 µM,C=C1CCC2[C@](C)(CO)[C@H](O)CC[C@@]2(C)[C@@H]1CCOC(=O)c1ccccc1 (stereo partly drawn),–
12.8 µM,C=C1CCC2[C@](C)(CO)[C@H](O)CC[C@@]2(C)[C@@H]1CCOc1ccc(Oc2ccccc2)cc1 (stereo partly drawn),–
> 100 µM,C=C1CCC2[C@](C)(CO)[C@H](O)CC[C@@]2(C)[C@@H]1CCn1ccc(=O)[nH]c1=O (stereo partly drawn),–
3.38 µM,C=C1CCC2[C@](C)(CO)[C@H](O)CC[C@@]2(C)[C@@H]1CCOc1ccc([N+](=O)[O-])cc1 (stereo partly drawn),inhibition (RAW264.7 [2]): Active; inhibition (RAW264.7 [3]): Active; inhibition (RAW264.7 [4]): Dose-dependent effect; inhibition [5]: Active; inhibition (RAW264.7 [6]): Dose-dependent effect; inhibition (INH) (RAW264.7 [7]): 100%; Activity (RAW264.7 [8]): Non-Toxic; inhibition (RAW264.7 [9]): Active; inhibition [10]: Active
> 50 µM,C=C1CCC2[C@](C)(CO)[C@H](O)CC[C@@]2(C)[C@@H]1CCn1ccnc1 (stereo partly drawn),–
47.7 µM,C=C1CCC2[C@](C)(CO)[C@H](O)CC[C@@]2(C)[C@@H]1CCOc1ccccc1O (stereo partly drawn),–
> 100 µM,C=C1CCC2[C@](C)(CO)[C@H](O)CC[C@@]2(C)[C@@H]1CCOc1ccc(-c2cc(=O)c3cc(C)ccc3o2)cc1 (stereo partly drawn),–
